Some of the results follow. Unmarked numbers belong to inactive results. The source made the active and inactive calls.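 The calls were made as follows, unless noted: active = mean inhibition across replicates above the hit cutoff set in the primary screen (cut at about 30% in these data); inactive = the rest.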
test system: T-cell receptor (TCR)-CD3 interaction, human; assay: TCR-CD3 interaction inhibitors, retest, confirmation, biochemical, fluorescence, TAMRA-labeled TCR probe (AID 652036; in the data active = inhibition above about 19%); details: TAMRA-labeled TCR probe fluorescence binding assay; at 9.4 µM; active compounds read high

Compound | inhibition
COCCOC(=O)c1sc(=S)n(CCOC)c1N | 33.1% (active)
COCCNC(=O)Nc1ccc2nc(-c3ccco3)c(-c3ccco3)nc2c1 | 41.6% (active)
O=[N+]([O-])c1cc(Cl)cc(/C=N/NC(=S)Nc2cc(S(=O)(=O)N3CCOCC3)ccc2Cl)c1O | 38.1% (active)
CN(NC(=O)c1ccccc1F)c1nc(C(F)(F)F)nc2ccccc12 | 2.71%

target: (Lyso)-N-acylphosphatidylethanolamine lipase (Mus musculus) (UniProt Q8VD66); assay: ABHD4 inhibitors, retest, confirmation, biochemical, fluorescence polarization, mouse (AID 720658); details: purified mABHD4, FP-Rh probe fluorescence polarization; at 8.92 µM; active compounds read high;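 also: 0% = wild-type ABHD4 with DMSO and 100% = catalytically dead S159A mutant with DMSO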
Method in brief: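 Also added: Rhodamine-tagged fluorophosphonate probe FP-Rh / Assay system: mouse wild-type ABHD4 enzyme / Evaluation: % inhibition relative to DMSO and S159A mutant controls / Medium: HEPES pH 7.0 buffer with NaCl and Pluronic F-127 / Detection: fluorescence polarization at 525 nm excitation, 598 nm emission / Timing: 45 min compound-enzyme pre-incubation, then 60 min probe incubation, 25 °C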

(Lyso)-N-acylphosphatidylethanolamine lipase (Mus musculus), sequence (Q8VD66 whole entry, looked up): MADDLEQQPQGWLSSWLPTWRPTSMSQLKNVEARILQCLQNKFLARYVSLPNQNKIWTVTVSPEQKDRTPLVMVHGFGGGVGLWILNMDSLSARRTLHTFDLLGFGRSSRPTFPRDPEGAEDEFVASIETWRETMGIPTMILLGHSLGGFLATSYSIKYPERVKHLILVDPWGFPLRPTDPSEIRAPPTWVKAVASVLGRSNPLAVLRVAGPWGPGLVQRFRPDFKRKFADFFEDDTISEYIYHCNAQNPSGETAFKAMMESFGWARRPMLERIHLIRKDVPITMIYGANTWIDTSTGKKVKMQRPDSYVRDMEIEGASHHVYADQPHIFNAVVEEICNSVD

Compound | inhibition
COCCOC(=O)c1sc(=S)n(CCOC)c1N | 47.4% (active)
O=C(NNc1c2ccccc2nc2ccccc12)c1cc2ccccc2cc1O | 41% (active)
Clc1ccccc1CSc1nnc(-c2ccco2)c(-c2ccco2)n1 | 27.6%
O=[N+]([O-])c1cc(Cl)cc(/C=N/NC(=S)Nc2cc(S(=O)(=O)N3CCOCC3)ccc2Cl)c1O | 77.1% (active)

Source: PubChem BioAssay
